Most compounds without a hit are left out; they make up all but 3.7% or so of the library.
NS3 helicase inh: HCV NS3 helicase inhibition. NS3 helicase DNA unwinding, Cy5 molecular beacon fluorescence. inhibition, % at 10.9 µM. 290,000 compounds, 0.56% hits. AID 1800;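 active means inhibition above the mean of all tested compounds plus 3 SD, set per campaign, cut at about 35% in these data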;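 further: 0% = DMSO wells and 100% = thioflavine S control wells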
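Assay system – hepatitis C virus NS3 helicase domain fragment enzyme · Buffer or medium – MOPS pH 6.5, MgCl2, DTT, Tween20, BSA · Reagent – Cy5/quencher beacon DNA duplex and ATP to start · Compound – single 10.9 µM dose · Timing – 1 h at 25 °C · Technique – Cy5 beacon fluorescence read at start and 1 h · Measure – % inhibition of unwinding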
TAAR1 antag: antagonists of human TAAR1; Q96RJ0; CHO RD-HGA16 TAAR1, Fluo-8 calcium fluorescence, antagonist; inhibition, % at 3 µM; 360,000 compounds, 1.5% hits;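 active means inhibition above a per-plate cutoff, the mean inhibition of test compounds on that plate plus 3 SD, cut at about 49% in these data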;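 further: 0% = DMSO plus EC80 beta-PEA response and 100% = DMSO alone without agonist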
Target sequence (Q96RJ0 whole entry, looked up): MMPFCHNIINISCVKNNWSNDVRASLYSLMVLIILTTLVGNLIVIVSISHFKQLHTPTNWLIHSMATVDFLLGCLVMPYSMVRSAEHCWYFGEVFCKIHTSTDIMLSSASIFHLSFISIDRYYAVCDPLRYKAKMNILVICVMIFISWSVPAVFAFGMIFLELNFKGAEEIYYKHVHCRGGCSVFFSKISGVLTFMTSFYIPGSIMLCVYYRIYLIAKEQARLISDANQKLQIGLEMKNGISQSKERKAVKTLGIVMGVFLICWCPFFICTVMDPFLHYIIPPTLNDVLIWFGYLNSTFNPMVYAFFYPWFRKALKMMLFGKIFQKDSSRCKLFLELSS
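System: CHO RD-HGA16 cells bearing hTAAR1. Reagent: EC80 β-phenethylamine stimulus. Schedule: seeding 17-24 h prior, 75-min 37 °C, 30-min RT dye loading. Signal: Fluo-8 intracellular calcium dye fluorescence, real-time kinetic reads. Read-out: % inhibition from peak post-agonist over basal fluorescence ratio. Benchmarks: vehicle wells and EC80 agonist wells. Replicates: n of 1.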
rCAG binder: binds r(CAG) RNA repeats; r(CAG) RNA repeat, TO-PRO-1 dye displacement fluorescence; inhibition, % at 3 µM; 370,000 compounds, 1.3% hits; AID 651821;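 active means inhibition above the plate cutoff, the mean of all test compounds on that plate plus 3 SD, cut at about 35% in these data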;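 further: 0% = DMSO alone and 100% = 100 µM mitoxantrone as full dye displacement; higher means more dye released from RNA so lower well fluorescence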
core dimer inh: HCV core protein dimerization inhibition. 300,000 compounds, 0.33% hits. inhibition, % at 5 µM. TR-FRET GST/Flag-core106 dimerization, 1536-well. AID 1899;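 active means inhibition above the mean of all tested compounds plus 3 SD, set per screening campaign, cut at about 45% in these data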
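System – GST-tagged and Flag-tagged HCV core protein residues 1-106 · Repeats – one well for each compound · Technique – TR-FRET 671 and 617 nm emission · Doses – one concentration, 5 µM, in 0.5% DMSO · Times – 4 h, 22.5 °C incubation · Also added – Eu donor and XL665 acceptor anti-tag antibodies · Measure – percent inhibition of core106 dimerization signal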
TAAR1 agonist: agonists of human TAAR1; CHO RD-HGA16 TAAR1, Fluo-8 calcium fluorescence; vehicle wells 0%, saturating PEA agonist 100%; activation, % at 3 µM; 360,000 compounds, 0.99% hits; AID 624467;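 active means activation above the mean activation of all test compounds in the run plus 3 SD, cut at about 38% in these data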
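Test system: RD-HGA16 (CHO) cells co-expressing Gα16 and hTAAR1 / Benchmarks: DMSO vehicle as 0%, PEA at EC100 as 100% / Repeats: no replicates (n 1) / Measure: % activation from peak over basal fluorescence ratio, DMSO-to-PEA scaled / Timing: 17-24 h plating, Fluo-8 75 min 37 °C, 30 min RT / Technique: kinetic Fluo-8 calcium fluorescence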
An asterisk follows results filed as active; · = no result shown.

SMILES | NS3 helicase inh | TAAR1 antag | rCAG binder | core dimer inh | TAAR1 agonist
CC1CCN(c2ccc3c(c2)S(=O)(=O)c2cccc(C(=O)NC[C@@H]4CCCO4)c2C3=O)CC1 | · | 60* | -13 | · | 31
COc1ccc(OCc2cccc(C(=O)O)c2)cc1 | · | -2 | 3 | -1 | 4
Nc1ccccc1N=c1ssnc1Cl | -8 | -26 | 5 | · | 2
COC(=O)[C@]12C[C@H](CC(=O)NCc3ccccc3)C(=O)N(Cc3ccco3)C1=C[C@H](C(C)C)O[C@@H]2C1CC1 | · | · | 3 | · | ·
Cc1ccc(NC(=O)COC(=O)C2(c3ccc(Cl)cc3)CCCC2)cc1 | 6 | 58* | 0 | -1 | 10
Cc1nc2sccn2c(=O)c1S(=O)(=O)Nc1ccc(N2CCN(S(C)(=O)=O)CC2)cc1 | 16 | 60* | 7 | -4 | 21
CC(C)c1ccc(OCc2ccc(C(=O)N3CCN(c4ccccn4)CC3)cc2)cc1 | -6 | 57* | 2 | 7 | 8
Cc1cccc(OCCSc2nc3c([nH]2)c(=N)ncn3Cc2ccccc2)c1 | -28 | 56* | -1 | -3 | 19
Cn1c(=NC(=O)c2ccc(S(=O)(=O)N3CCCc4ccccc43)cc2)sc2cc(S(C)(=O)=O)ccc21 | 1 | 0 | 3 | 0 | 6
CC(C)(C)C(=O)Oc1cccc(Nc2ncnc3ccccc23)c1 | -7 | 38 | -4 | 2 | 13
COc1ccccc1S(=O)(=O)Cc1ccc(C(=O)N2CCN(c3ccccc3)CC2)o1 | 0 | 14 | 0 | 7 | 23
CCOC(=O)C1CCCN(C(=O)CCCn2nnnc2CN2CCOCC2)C1 (stereo not drawn) | -2 | 22 | -1 | · | 40*
CCC(OC(=O)c1cccs1)C(=O)NCc1ccco1 (stereo not drawn) | 1 | -17 | 4 | 0 | 0
O=C(Nc1cccc(F)c1)OCCCN1CCC2(CCC(c3ccccc3)CC2)C1 (stereo not drawn) | · | · | 1 | · | ·
Cn1c(SCC2CCCCC2)nnc1-c1ccco1 | · | · | -2 | · | ·
O=C(NCCc1ccccc1)c1cc(-c2ccc3c(c2)OCO3)on1 | 1 | 11 | 3 | -1 | 38*
Cc1ccc(OCc2cc(C(=O)NCc3ccc(OC(F)(F)F)cc3)no2)cn1 | -12 | 48 | -9 | -2 | 41*
CN(Cc1ccccc1)C(=O)OCc1cn(Cc2c(F)cccc2F)nn1 | · | · | 1 | · | ·
CN1c2ccccc2C(C)(C)C12C=Nc1c(ccc3ccccc13)O2 (stereo not drawn) | 1 | 43 | 8 | -16 | 40*
CC(C)(C)c1ccc(OCCC(=O)OCC(=O)N2c3ccccc3NC(=O)C2(C)C)cc1 | · | 93* | -2 | -3 | 9
CC(C)CN1C(=O)C[C@]2(C(=O)N(C)c3ccc(NC(=O)c4cc(F)ccc4F)cc32)C1c1ccccc1 (stereo partly drawn) | · | · | 0 | · | ·
CC1(C(=O)NS(=O)(=O)Cc2ccccc2)CCN1C(=O)C/C=C/c1ccccc1 (stereo not drawn) | · | -1 | 14 | · | 0
CC1(C(=O)O)CCCN(C(=O)c2ccc3c(c2)C(C)(C)CCC3(C)C)C1 (stereo not drawn) | · | -7 | 16 | · | 2
COc1ccc(CN2C(=O)CN(S(C)(=O)=O)CC2(C)c2nnnn2C2CCCCC2)cc1 (stereo not drawn) | · | · | 2 | · | ·
CCc1nnc(NS(=O)(=O)c2ccc(NC(=O)/C=C/c3ccc(OC)cc3OC)cc2)s1 | -2 | 3 | 82* | 30 | 2
SMILES | NS3 helicase inh | TAAR1 antag | rCAG binder | core dimer inh | TAAR1 agonist
COC(=O)[C@]12C[C@H](CC(=O)NCC34CC5CC(CC(C5)C3)C4)C(=O)N(Cc3ccccc3)C1=C[C@H](COCc1ccccc1)O[C@@H]2C | · | · | 10 | · | ·
C=CCn1c(SCC(=O)c2ccc(CNC(C)=O)o2)nc2ccccc2c1=O | -1 | 2 | 9 | 49* | 4
O=C(CNC(=O)c1[nH]cnc1C(=O)N[C@@H](Cc1ccccc1)C(=O)OCc1ccccc1)OCc1ccccc1 | -22 | 64* | 6 | 8 | 12
COc1ccc(-c2nn(-c3ccccc3)cc2C(=O)N2CCN(S(=O)(=O)c3ccccc3C#N)CC2)cc1 | · | 50* | 1 | 13 | 4
COc1ccc(/C=N/NC(=O)c2ccoc2C)cc1COc1c(C)cccc1C | -16 | 68* | 3 | 2 | 6
COc1ccc(S(=O)(=O)N2CCN(c3nc(-c4cccnc4)nc4ccccc34)CC2)cc1 | · | 37 | 6 | · | 4
C=CC[C@H](CC(=O)NCCO)C(=O)NC[C@H](OC(=O)[C@@H](CC=C)Cc1ccc(F)cc1)c1ccccc1 | · | 29 | -7 | · | 9
CCOC(=O)C1Nc2ccc(C)cc2C2C=CCC12 (stereo not drawn) | · | 21 | 33 | 38 | 4
COc1ccccc1Cn1c(C)c(C(=O)NCc2cccc(C)c2)sc1=O | · | -28 | -2 | · | 2
O=C(O)COc1ccccc1/C=N/NC(=O)CSc1nc2ccccc2c(=O)n1-c1ccc(Cl)cc1 | 14 | -6 | 7 | 19 | -1
CCCCNS(=O)(=O)CC1NCc2ccccc21 (stereo not drawn) | · | · | 7 | · | ·
COC(=O)C1CN(Cc2ccccc2)CCS(=O)(=O)N1Cc1cn(Cc2ccc(Cl)cc2)nn1 (stereo not drawn) | · | · | 4 | · | ·
CC12CCC(=O)C=C1CCC1C2C(O)CC2(C)C(c3csc(N)n3)CCC12 (stereo not drawn) | · | 2 | 5 | · | 14
O=C(Nc1nc(OCC(F)(F)F)cnc1/C=C\c1ccccc1)c1ccsc1 | · | 57* | 1 | · | 1
CCCC(=O)N1CCC[C@]2(CC[C@H](CCC(C)=O)O2)C1 | · | · | 3 | · | ·
COc1cccc(CN(C)C(=O)c2cc(-c3ccc(F)cc3)nc3ccccc23)c1 | -9 | · | · | -2 | ·
COc1cc2ccc(-c3ccc4ccccc4n3)cc2cc1OC | · | 58* | 6 | · | 10
CN(C)S(=O)(=O)N1CCC(Oc2ccc(C(=O)NC3Cc4ccccc4C3)cc2)CC1 | -11 | 58* | -6 | 8 | 15
c1ccc2c(c1)OCCOCCOc1ccccc1OCCOCCO2 | 9 | 53* | -6 | -2 | 18
Cc1cccc(OCC(=O)NNc2c3ccccc3nc3ccccc23)c1 | -4 | 61* | 9 | -8 | 16
CCN(C[C@H]1N[C@@](CC)(C(=O)OC)[C@H]2C(=O)N(Cc3ccccc3)C(=O)[C@@H]12)C(=O)c1ccc(C(C)(C)C)cc1 | · | 54* | 3 | · | 13
CCOc1ccc(-c2cc3nc(C4CCN(C(=O)OC(C)(C)C)CC4)c(C(=O)O)cn3n2)cc1 | -4 | 14 | 70* | 21 | 1
COC(=O)[C@]12C[C@H](CC(=O)NCCc3ccccc3OC)C(=O)N(CCc3ccc(OC)c(OC)c3)C1=C[C@H](C(C)C)O[C@@H]2C1CC1 | · | · | 3 | · | ·
Cn1cccc1C1Nc2ccccc2NC2=C1C(=O)CC(C)(C)C2 (stereo not drawn) | 2 | 56* | 5 | -9 | 16
Cc1cccc2sc(NC(=O)C3CCN(S(=O)(=O)c4cc([N+](=O)[O-])ccc4Cl)CC3)nc12 | 0 | 38 | 24 | 49* | 4

From PubChem
